The target of data set [1] is T1, Butyrophilin subfamily 3 member A1 (Homo sapiens, UniProt O00481). The experiment in a line: Binding affinity to BTN3A1 in human PBMC-derived Vgamma9/Vdelta2 T cells assessed as increase in CD69/CD25 level incubated for overnight by flow cytometric analysis. It is filed as tissue-based, Vgamma9Vdelta2 T cell. The gist of the method: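 Healthy-donor PBMCs, 5 × 10^5 cells per well, stimulated with compounds over 10 pM to 100 μM, or 1 aM to 100 μM in a separate run. Incubated overnight at 37 °C/5% CO2. Vγ9+Vδ2+ cells gated within live CD3+ cells by flow cytometry and scored as % CD69+CD25+.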
Target sequence in this assay (O00481 whole entry): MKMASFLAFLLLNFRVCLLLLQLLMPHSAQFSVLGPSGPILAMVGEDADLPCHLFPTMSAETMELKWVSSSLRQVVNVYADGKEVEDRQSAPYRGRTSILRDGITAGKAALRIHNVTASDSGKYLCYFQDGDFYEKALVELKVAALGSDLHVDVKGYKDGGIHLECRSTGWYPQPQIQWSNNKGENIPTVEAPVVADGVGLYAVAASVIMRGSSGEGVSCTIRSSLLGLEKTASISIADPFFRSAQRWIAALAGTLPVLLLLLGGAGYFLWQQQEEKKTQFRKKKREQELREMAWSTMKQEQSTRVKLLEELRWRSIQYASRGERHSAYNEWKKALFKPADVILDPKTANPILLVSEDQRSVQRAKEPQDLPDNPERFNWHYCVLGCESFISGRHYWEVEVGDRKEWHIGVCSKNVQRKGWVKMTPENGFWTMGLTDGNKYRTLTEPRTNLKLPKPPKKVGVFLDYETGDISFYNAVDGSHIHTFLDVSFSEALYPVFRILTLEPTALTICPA

The target of data set [2] is T1, Butyrophilin subfamily 3 member A1. The data set is described as follows: Binding affinity to BTN3A1 in human PBMC-derived Vgamma9/Vdelta2 T cells assessed as induction of Vgamma9/Vdelta2 T cell mediated T-24 cell lysis co-expressing GFP at 10 pM preincubated 4 hrs followed by compound washout and subsequent Vgamma9Vdelta2 T cell addition at 8:1 effector/target ratio and measured after 18 hrs by fluorescence based assay. Format: tissue-based. An outline of the steps:
(§1)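 T24 bladder carcinoma cells made GFP+ by retroviral transduction. Targets pulsed 4 h with 10 pM compound, washed three times in RPMI, then cocultured 18 h at 37 °C with Vγ9Vδ2 T-cells expanded 14 days from donor PBMCs (5 μM zoledronate, 100 U/mL IL2 every 2–3 days). % killing = eFluor780+ GFP+ of all GFP+ T24 cells, by flow cytometry. Basal untreated-target killing subtracted; mean ± SE, n = 3.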
Target sequence in this assay (O00481 30-513 limits assumed): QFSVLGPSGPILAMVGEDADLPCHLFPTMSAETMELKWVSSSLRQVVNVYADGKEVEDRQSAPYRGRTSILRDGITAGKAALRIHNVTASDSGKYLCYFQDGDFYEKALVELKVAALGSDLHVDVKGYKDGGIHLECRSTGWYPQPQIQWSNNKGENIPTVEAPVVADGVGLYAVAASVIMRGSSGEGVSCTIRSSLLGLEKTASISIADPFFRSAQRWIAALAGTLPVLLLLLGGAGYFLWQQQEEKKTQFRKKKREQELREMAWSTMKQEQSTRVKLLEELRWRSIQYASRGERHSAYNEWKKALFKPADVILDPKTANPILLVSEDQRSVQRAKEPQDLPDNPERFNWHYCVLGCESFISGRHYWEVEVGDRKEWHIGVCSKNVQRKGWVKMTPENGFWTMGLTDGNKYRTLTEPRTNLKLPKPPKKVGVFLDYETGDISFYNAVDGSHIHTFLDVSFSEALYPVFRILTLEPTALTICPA

The nature of data set [3]: Half life in human serum at 5 mg and measured up to 12 hrs by 31PNMR analysis. Format: ADME, cell-free. The gist of the method:
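Prodrug (5.0 mg) dissolved in DMSO/D2O; control 31P NMR spectrum recorded at 37 °C, then freshly thawed human serum added. 31P NMR spectra acquired at 37 °C every 30 min over 12 h to follow the prodrug signals.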

Data set [4] deals with T1, Butyrophilin subfamily 3 member A1. The data set is described as follows: Binding affinity to BTN3A1 in human PBMC-derived Vgamma9/Vdelta2 T cells assessed as induction of Vgamma9/Vdelta2 T cell mediated T-24 cell lysis co-expressing GFP at 10 pM preincubated 4 hrs followed by compound washout and subsequent Vgamma9Vdelta2 T cell addition at 1:1 effector/target ratio and measured after 18 hrs by fluorescence based assay. Format: tissue-based. An outline of the steps: as §1
Target sequence in this assay (O00481 30-513 limits assumed): as above

The subject of another data set is T-24. The experiment in a line: Cytotoxicity against human T-24 cells co-expressing GFP assessed as reduction in cell viability at 10 pM after 4 hrs by eFluor 780 fixable viability dye based fluorescence assay. To be noted: t-24, 4 h. The gist of the method: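 GFP+ T24 cells pulsed 4 h with 10 pM compound, washed, and held 18 h at 37 °C without effector cells (0:1 ratio). Dead targets measured by flow cytometry as eFluor780+ GFP+ fraction of total GFP+ T24 cells; mean ± SE, n = 3.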

Data set [5] deals with T1, Butyrophilin subfamily 3 member A1. The data set is described as follows: Binding affinity to BTN3A1 in human PBMC-derived Vgamma9/Vdelta2 T cells. Format: tissue-based, Vgamma9Vdelta2 T cell.
Target sequence in this assay (O00481 whole entry): as the sequence (O00481 whole entry) above
Data set [6] shares this target. The experiment in a line: Potency index, ratio of HMBPP EC50 to test compound EC50 for activation of BTN3A1 in human PBMC-derived Vgamma9/Vdelta2 T cells. It is filed as tissue-based. To be noted: Vgamma9Vdelta2 T cell.
Target sequence in this assay (O00481 30-513 limits assumed): as the sequence (O00481 30-513 limits assumed) above
In a further data set the test system is CD8-positive T cell. The experiment in a line: Activation of human PBMC derived CD-8 positive cells assessed as increase in alphabeta T cells at 0.1 to 10000 nM by Alexa Flour A88a staining based flow cytometry. It is filed as functional. To be noted: dose nM 0.1-10000. Background: Flow cytometry measures light scatter and fluorescence of single cells or particles in a stream.

Data set [7] can be described thus: Drug metabolism assessed as recombinant carboxypeptidase Y (unknown origin)-metabolite C formation at 3 mg measured at 1 hr interval for […] by 31PNMR analysis. Format: ADME, Homo sapiens. The gist of the method:
(§2)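 Compound, 3.0 mg in acetone-d6, mixed with TRIZMA buffer pH 7.6. Control 31P NMR taken at 25 °C, then carboxypeptidase Y (0.1 mg in TRIZMA) added. Spectra recorded at 25 °C after 10 min and then every 1 h for 12 h.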

A short description of data set [8]: Drug metabolism assessed as recombinant carboxypeptidase Y (unknown origin)-mediated metabolite C formation and measured up to 15 hrs by LC-MS analysis. It is filed as ADME. To be noted: human.
Data set [9] can be described thus: Drug metabolism assessed as recombinant carboxypeptidase Y (unknown origin)-mediated metabolite C formation and measured up to 15 hrs by HPLC analysis. It is filed as ADME. The following applies: human.
The nature of data set [10]: Drug metabolism assessed as recombinant carboxypeptidase Y (unknown origin)-mediated hydrolysis of ester motif at 3 mg measured at 1 hr interval […] by 31PNMR analysis. It is filed as ADME, Homo sapiens. An outline of the steps: as §2
Data set [11] is described as follows: Stability of compound in human serum at 5 mg and measured at 30 mins interval for up to 12 hrs by 31PNMR analysis. Format: ADME, cell-free. The gist of the method: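 Compound, 5.0 mg in DMSO/D2O, with control 31P NMR recorded at 37 °C. Freshly thawed human serum then added and 31P NMR spectra recorded at 37 °C every 30 min over 12 h.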

Activity calls are given as the source filed them.

With `O=P(O)(O)C(O)(Cn1ccnc1)P(=O)(O)O` [ZOLEDRONIC ACID], the 50% effective concentration (EC50) in data set [1] was 3060 nM.
Turning to `C/C(=C\COP(=O)(O)OP(=O)(O)O)CO`, the outcome in data set [2] and in data set [4] was Active. This compound also had a half-life in data set [3] of more than 12 h. The Activity result with T-24 was “Non-Toxic”.
Turning to `C/C(=C\CCP(=O)(N[C@@H](C)C(=O)OC(C)C)Oc1ccccc1)CO` (some centres undefined), the EC50 in data set [1] was 0.519 nM.
In turn, `O=P(O)(O)C(O)(Cc1cccnc1)P(=O)(O)O` [RISEDRONIC ACID] had an EC50 in data set [5] of 80 nM.
In the case of `COC(=O)[C@H](C)NP(=O)(CC/C=C(\C)CO)Oc1ccccc1` (some centres undefined), the EC50 in [1] worked out at 0.617 nM.
For `C/C(=C\CC(F)(F)P(=O)(N[C@@H](C)C(=O)OCc1ccccc1)Oc1ccccc1)CO` (some centres undefined), the outcome in data set [2] and in [4] was Active. Moreover, the Ratio EC50 in data set [6] turned out to be 15000. In addition, in the data set with T-24, the Activity entry is given as “Non-Toxic”. For the same compound, in the data set on CD8-positive T cell, the result was inactive.
For `C/C(=C\CC(F)(F)P(=O)(N[C@@H](C)C(=O)OC(C)(C)C)Oc1ccccc1)CO` (some centres undefined), the result in data set [2] and in [4] was Active. In data set [1], the EC50 was 25.8 nM. For the same compound, the Activity entry in the data set with T-24 was “Non-Toxic”.
As for `C/C(=C\CC(F)(F)P(=O)(N[C@@H](C)C(=O)OC(C)C)Oc1ccccc1)CO` (some centres undefined), the Drug metabolism entry in [7], in data set [8], in data set [9] and in data set [10] was “Metabolite_Detected” throughout. Moreover, the EC50 in data set [1] came to 0.759 nM.
Consider `COC(=O)[C@H](C)NP(=O)(Oc1ccccc1)C(F)(F)C/C=C(\C)CO` (some centres undefined), for which, in data set [1], the EC50 came out at 0.728 nM. The Stabilty entry in data set [11] is “Stable”.
With `C/C(=C\CCP(=O)(N[C@@H](C)C(=O)OC(C)(C)C)Oc1ccccc1)CO` (some centres undefined), the outcome in data set [2] and in [4] was Active. In data set [1], the EC50 was 73.4 nM. Moreover, the Activity entry in the data set with T-24 is “Non-Toxic”.
For `C/C(=C\CCP(=O)(N[C@@H](C)C(=O)OCc1ccccc1)Oc1ccccc1)CO` (some centres undefined), the outcome in data set [2] and in data set [4] was Active. For the same compound, the Ratio EC50 in [6] worked out at 15000. Also, the Stabilty entry in [11] is listed as “Stable”. Besides, the Activity result in the data set with T-24 is “Non-Toxic”. Moreover, the result with CD8-positive T cell was inactive.

As a reminder, the EC50 is the concentration giving half of the maximal effect. As usually defined, the half-life is the time needed for the level to fall by half in the phase considered. Lower therefore signals fast loss.
